Screening data (PubChem BioAssay)
CAL PDZ FP-1 = CAL PDZ peptide-binding inhibitors, primary screen, biochemical, fluorescence polarization, Cer-tagged CAL PDZ, HTS | purified CAL PDZ, TMR-peptide fluorescence polarization, 1 h | Golgi-associated PDZ and coiled-coil motif-containing protein (Homo sapiens), Q9HD26 | AID 504414, 2011 | inhibition, % at 20 µM | 330,000 tested, 0.02% active;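 active = highest replicate inhibition of at least 40%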;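 also: plate controls were DMSO neutral control wells for no effect and unlabeled competitor peptide control wells for full effect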
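Material: tagged CAL PDZ domain; buffer or medium: 25 mM sodium phosphate pH 7.4, 150 mM NaCl, TCEP, IgG, Thesit; compound dosing: single point, 20 µM; schedule: 1 h incubation at room temperature before polarization reading; measured by: FP readout, S and P plane fluorescence; read-out basis: percent inhibition from loss of millipolarization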
CAL PDZ FP-2 = untagged CAL PDZ binding inhibitors, primary screen, biochemical, fluorescence polarization, HTS | inhibition, % at 24.9 µM | 300,000 tested, 0.92% active | purified CAL PDZ, TMR-peptide fluorescence polarization, 1 h;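 active = mean inhibition of at least 30% with at least half of replicates also reaching 30%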;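 also: 0% = DMSO neutral control and 100% = excess unlabeled competitor peptide PRC23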
CDK5 p35 inh = inhibitors of human CDK5/p35 kinase, primary screen, biochemical, single concentration; inhibition, % at 10 µM; 330,000 tested, 0.01% active; Cyclin-dependent kinase 5 (Homo sapiens) + Cyclin-dependent kinase 5 activator 1 (Homo …; Recombinant CDK5/p35, ADP-Glo luminescence, 60 min;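 active = highest replicate inhibition of at least 50% and at least 75% of replicates reaching 50%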;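 also: plate controls were DMSO neutral control for no effect and GW8510 at 10 µM for full effect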
Target sequence (Q00535 whole entry, looked up): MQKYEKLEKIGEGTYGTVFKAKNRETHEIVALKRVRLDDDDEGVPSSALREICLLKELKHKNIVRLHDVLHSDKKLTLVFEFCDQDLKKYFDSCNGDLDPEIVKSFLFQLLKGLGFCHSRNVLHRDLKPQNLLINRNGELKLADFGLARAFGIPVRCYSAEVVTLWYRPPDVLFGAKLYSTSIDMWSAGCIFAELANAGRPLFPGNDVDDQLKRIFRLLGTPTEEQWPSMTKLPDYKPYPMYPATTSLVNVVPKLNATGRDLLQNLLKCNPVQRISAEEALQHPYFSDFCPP
Target sequence (Q15078 whole entry, looked up): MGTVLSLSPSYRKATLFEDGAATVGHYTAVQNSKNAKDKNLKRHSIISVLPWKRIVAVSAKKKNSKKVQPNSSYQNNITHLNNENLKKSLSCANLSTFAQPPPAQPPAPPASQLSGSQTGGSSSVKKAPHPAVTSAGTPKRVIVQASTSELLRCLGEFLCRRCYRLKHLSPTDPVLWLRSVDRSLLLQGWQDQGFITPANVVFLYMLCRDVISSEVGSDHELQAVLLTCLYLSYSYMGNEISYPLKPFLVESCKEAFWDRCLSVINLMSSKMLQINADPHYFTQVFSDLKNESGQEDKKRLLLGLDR
PvdQ inh = P. aeruginosa PvdQ acylase inhibitors, primary screen, biochemical, fluorescence, plate reader and imaging, single point. inhibition, % at 10 µM. PvdQ acylase [Pseudomonas aeruginosa LESB58]. purified PvdQ acylase. 340,000 tested, 0.063% active. AID 488965, 2010; in the data active = inhibition above about 30%, passing the limit was not always enough;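 also: 0% = vehicle neutral wells and 100% = reference inhibitor wells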
TbMetRS inhib = T. brucei MetRS inhibitors, primary screen, biochemical, luminescence | purified T. brucei MetRS, ATP depletion, Kinase-Glo luminescence | 360,000 tested, 0.4% active | methionyl-tRNA synthetase (Trypanosoma brucei brucei) | inhibition, % at 11.9 µM | AID 624268, 2012;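 active = inhibition above a per-plate cutoff of the control wells' mean inhibition plus 3 SD, cut at about 5.5% in these data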;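 also: 0% = DMSO wells median and 100% = median of wells with control inhibitor compound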
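Measured by: Kinase-Glo luciferase luminescence reporting remaining unconsumed ATP. Material: purified T. brucei MetRS enzyme. Doses: 11.9 µM compound single dose, 0.9% DMSO. Medium: HEPES buffer containing pyrophosphatase, BSA, spermine, DTT. Times: 15 min preincubation, 2 h reaction, all 25 °C. Reagent: methionine, ATP and bulk E. coli tRNA.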
DYRK1A inh = rat Dyrk1A kinase inhibitors, primary screen, biochemical, single point, plate reader; Dual specificity tyrosine-phosphorylation-regulated kinase 1A (Rattus norvegicus), Q63470; ADP-Glo luminescence, NFATc1 peptide; inhibition, % at 12.5 µM; 310,000 tested, 0.43% active; AID 504441, 2011; in the data active = inhibition above about 50%;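 also: plate controls were vehicle with enzyme for no effect and no enzyme for full effect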
Tb MetRS conf = T. brucei MetRS inhibitors, confirmation, biochemical, luminescence. shares compounds with TbMetRS inhib. T. brucei MetRS enzyme, luminescence (ATP depletion). inhibition, % at 11.9 µM. 1,400 tested, 93% active. AID 624412, 2012; in the data active = inhibition above about 7%
Jurkat cytotox = Jurkat T cell cytotoxicity, cytotoxicity control for T. brucei MetRS inhibitor project, luminescence, high throughput; shares compounds with TbMetRS inhib; Jurkat cells viability, ATP luminescence; inhibition, % at 8.3 µM; 1,400 tested, 12% active; AID 624413, 2012; in the data active = inhibition above about 15%;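 also: 0% = vehicle and 100% = reference inhibitor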
TbMetRS FP orth = T. brucei MetRS inhibitors, orthogonal assay for T. brucei MetRS inhibitor project, biochemical, fluorescence polarization | shares compounds with TbMetRS inhib | purified T. brucei MetRS | inhibition, % at 11.9 µM | 1,400 tested, 44% active | AID 651607, 2012; in the data active = inhibition above about 17%;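 also: 0% = vehicle wells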
Active calls of the source: *; . = no result shown. Shown are actives, neighbours in structure and some others; about 1.4% of the full set was active somewhere.

SMILES	CAL PDZ FP-1	CAL PDZ FP-2	CDK5 p35 inh	PvdQ inh	TbMetRS inhib	DYRK1A inh	Tb MetRS conf	Jurkat cytotox	TbMetRS FP orth
COc1cccc(-n2c(SC)nnc2-c2c[nH]c3ccccc23)c1	-2	.	0	8	13*	2	22*	8	13
CCOC(=O)C1=CCC(c2cccc(C)c2)N(S(=O)(=O)c2ccc(C)cc2)C1 (stereo unspecified)	.	.	.	.	-1	.	.	.	.
CC(C)n1c(=O)c2ccccc2n1Cc1cn(-c2ccc(Cl)cc2)nn1	.	.	.	.	0	.	.	.	.
CN(C)C(CNc1ncnc2sccc12)c1ccccc1 (stereo unspecified)	-1	0	0	-2	8.0*	1	1	-4	-1
COc1ccc(NC(=O)Nc2ccccc2)cc1S(=O)(=O)N1CCCCC1	-1	-7	-2	8	11*	2	27*	7	15
C=CCNC(=S)NNC(=O)c1ccc(=O)n(Cc2ccccc2)c1	-1	0	-5	-19	13*	3	24*	1	9
Cc1c(NC2=NC(C)(C)Cc3ccccc32)c(=O)n(-c2ccccc2)n1C	0	-3	1	-11	-1	0	.	.	.
O=C(Nc1ccc(F)c(Cl)c1)C1CC(=O)n2c(nc3ccccc32)N1 (stereo unspecified)	1	4	0	6	74*	-4	90*	7	76*
O=C(NCc1nc2ccccc2[nH]1)C1=C[C@@H](C2CCCCC2)C[C@@H](OCc2ccc(CO)cc2)O1	1	-7	-1	3	9.0*	5	82*	1	54*
Nc1cc(Oc2ccc(Cl)cc2Cl)nc(N)n1	2	-6	-1	15	22*	-6	31*	-1	24*
COc1ccc(C(=O)N(C)[C@H]2C[C@H]3c4[nH]c5ccccc5c4CCN3C(=O)[C@H]2CO)cc1	.	.	.	.	44*	.	62*	-4	26*
Cc1cc(N)n2ncc(-c3ccccc3)c2n1	-1	-1	0	-3	0	26	.	.	.
CCOC(=O)c1c(C)[nH]c(C(=O)OCC(=O)NCc2ccco2)c1C	.	.	.	.	0	.	.	.	.
CCCCn1nnnc1C(c1ccccc1)N1CCN(c2cc(C)ccc2C)CC1 (stereo unspecified)	.	.	.	.	0	.	.	.	.
c1ccc(CN2CCC3CC2c2c3cccc2N2CCOCC2)cc1 (stereo unspecified)	.	.	.	.	0	.	.	.	.
CCCCOCCCNC(=O)C[C@@H]1C[C@@]2(C(=O)OCC)CCC=C2N(Cc2cccc3ccccc23)C1=O	.	.	.	.	0	.	.	.	.
O=C(Nc1ccccc1)Nc1nnc(CSCc2ccccc2Cl)s1	0	-5	-1	-20	12*	-2	61*	-1	55*
CCCCCCCCC(c1nc2ccccc2[nH]1)N1CCN=C1c1cc2ccccc2[nH]1 (stereo unspecified)	.	.	.	.	5	.	.	.	.
CCCC(=O)N1CCCC1(C)C(=O)Nc1cc(OC)c(OC)c(OC)c1 (stereo unspecified)	.	.	.	.	0	.	.	.	.
O=C(CCCCC(=O)Nc1ccc(F)cc1)Nc1ccc(F)cc1	0	-4	-2	-5	0	-4	.	.	.
CCOC(=O)[C@]12CCCC=C1N(Cc1ccc(Cl)cc1Cl)C(=O)[C@H](CC(=O)N1CCN(C(=O)c3ccco3)CC1)C2	.	.	.	.	0	.	.	.	.
O=C(CNC(=O)c1ccc(Cl)cc1Cl)Nc1ccc(F)cc1	-2	14	2	-12	10*	-1	27*	-1	14
Cc1ccc2nc(SC(C)C(=O)Nc3cccc([N+](=O)[O-])c3)[nH]c2c1 (stereo unspecified)	-2	1	-1	-1	38*	-13	64*	3	37*
COc1ccccc1N1C(=O)c2ccccc2NC1c1ccc(O)cc1 (stereo unspecified)	-1	-3	1	-20	6.8*	-4	5	-9	1
Nc1nc2ccccc2n1CCOc1ccccc1Cl	-2	-5	0	-21	67*	5	80*	8	44*
SMILES	CAL PDZ FP-1	CAL PDZ FP-2	CDK5 p35 inh	PvdQ inh	TbMetRS inhib	DYRK1A inh	Tb MetRS conf	Jurkat cytotox	TbMetRS FP orth
CCCn1ccc(O)c(Cc2ccc(Cl)cc2)c1=O	-1	-2	1	3	1	4	.	.	.
Cc1cccc(OCCCC(=O)Nc2nc3ccccc3[nH]2)c1	-2	-1	-1	2	63*	-2	67*	5	46*
O=C(CCCSc1nc2ccccc2[nH]1)N1CCN(c2ccc([N+](=O)[O-])cc2)CC1	-1	-3	1	-2	9.2*	9	55*	1	14
Nc1n[nH]c(N)c1N=Nc1ccccc1F	-1	0	-2	-23	0	0	.	.	.
CCO[C@@H]1OC(C(=O)NCc2nc3ccccc3[nH]2)=C[C@H](c2ccccc2)[C@H]1CCCO	1	-1	0	12	8.6*	8	38*	-1	20*
COc1ccc(-c2c(C(=O)c3ccccc3)[nH]c(N)c2C(=O)NCc2ccccc2)cc1OC	.	.	.	.	-1	.	.	.	.
COC(=O)CC1OCC=C2CN3CCC45C6=CC(=O)C(=O)C([N+](=O)[O-])=C6NC4C1C2CC35 (stereo unspecified)	.	.	.	.	0	.	.	.	.
O=C(CSc1nc2ccccc2[nH]1)NCc1ccc(F)cc1	-1	1	-2	-8	7.7*	-1	13*	3	-1
Cc1cc(=O)[nH]c(N/N=C/c2c(C)nn(-c3ccccc3)c2C)n1	0	.	0	7	-1	-4	.	.	.
Cc1ccc(-c2oc3ncnc(N)c3c2-c2ccc(C)cc2)cc1	-2	-2	-1	8	-1	-2	.	.	.
COc1ccc(NC(=O)CN(C)C(=O)c2oc3c(ccc4ccccc43)c2C)cc1	-2	-3	-1	-5	6.4*	11	23*	-7	13
O=C(CNC(=O)c1ccc2c(c1)OCO2)N/N=C(Br)/C=C/c1ccccc1	-1	-4	0	-1	35*	1	52*	29*	42*
COC(=O)[C@@]12C[C@@H](CC(=O)N3CCSCC3)C(=O)N(Cc3ccco3)C1=CCC(C)(C)C2	.	.	.	.	0	.	.	.	.
Nc1nnc(CC(=O)N/N=C/c2ccc(-c3ccc(F)cc3)o2)s1	.	.	.	.	6.4*	.	2	6	1
